Assay outcomes (PubChem BioAssay)
Rows were chosen to be rich in hits. Some 3.1% of all compounds tested hit in one or more screens of this group.
PREPL inh: inhibits the human prolyl oligopeptidase-like enzyme; 320,000 compounds, 0.68% hits; Q4J6C6; inhibition, % at 5.96 µM; recombinant PREPL, fluorescence polarization activity-based probe; in the data active = inhibition above about 43%;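 also: 0% = enzyme with DMSO and 100% = wells lacking enzyme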
Target sequence (Q4J6C6 whole entry, looked up): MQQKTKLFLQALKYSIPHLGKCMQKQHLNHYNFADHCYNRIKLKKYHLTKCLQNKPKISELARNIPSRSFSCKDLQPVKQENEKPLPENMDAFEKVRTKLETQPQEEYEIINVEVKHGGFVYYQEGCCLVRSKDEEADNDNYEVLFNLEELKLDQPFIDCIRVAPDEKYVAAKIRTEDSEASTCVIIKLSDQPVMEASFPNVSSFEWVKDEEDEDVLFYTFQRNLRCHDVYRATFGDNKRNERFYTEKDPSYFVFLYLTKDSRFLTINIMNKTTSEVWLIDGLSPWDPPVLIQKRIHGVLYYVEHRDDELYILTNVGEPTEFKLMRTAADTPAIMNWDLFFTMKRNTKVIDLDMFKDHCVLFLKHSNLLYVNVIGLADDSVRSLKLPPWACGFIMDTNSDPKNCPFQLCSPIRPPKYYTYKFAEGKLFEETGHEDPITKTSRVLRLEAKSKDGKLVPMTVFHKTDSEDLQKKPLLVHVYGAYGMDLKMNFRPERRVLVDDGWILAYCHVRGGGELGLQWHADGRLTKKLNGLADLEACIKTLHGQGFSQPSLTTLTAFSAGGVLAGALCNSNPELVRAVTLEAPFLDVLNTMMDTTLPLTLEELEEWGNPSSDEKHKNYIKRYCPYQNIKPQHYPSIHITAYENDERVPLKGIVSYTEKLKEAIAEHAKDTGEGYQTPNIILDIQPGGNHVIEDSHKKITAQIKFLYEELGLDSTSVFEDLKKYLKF
MEKK2 mut-MEK5: signal of MEK5 binding to mutant human MEKK2 PB1 domain; bead flow cytometry, Alexa488-MEK5 binding to MEKK2 mutant; percent response, % at 10 µM; 290,000 compounds, 0.35% hits; in the data active = percent response above about 24%, passing the limit was not always enough
Apaf1 inhib: inhibitors of human Apaf-1 apoptosome; reconstituted apoptosome caspase-3 activity, DEVD-Rh110 fluorescence; O14727; inhibition, % at 20 µM; 330,000 compounds, 0.71% hits; active = inhibition of at least 40% at 20 µM;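 also: plate controls were DMSO wells for no effect and DEVD-CHO caspase inhibitor wells for full effect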
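Material: biochemical Apaf-1 apoptosome reconstitution. Medium: Hepes buffer, pH 7.5. Also added: cytochrome c activation, bis-DEVD rhodamine 110 substrate. Timing: 30 min compound preincubation, 50 min activation, room temperature. Measured by: rhodamine 110 fluorescence at Ex 480/Em 540 nm.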
UBC13 polyUb: blocks human UBC13 polyubiquitin chain formation; P61088; TR-FRET; inhibition, % at 20 µM; 330,000 compounds, 0.47% hits; in the data active = inhibition above about 45%, passing the limit was not always enough; inconclusive = no clear call, values can overlap the other calls
MEKK2wt PB1 HTS: raises or lowers MEK5 binding to wildtype human MEKK2 PB1 domain. Q9Y2U5. bead flow cytometry, Alexa488-MEK5 binding to MEKK2 WT; actives lie on both sides. binding response (% of control), % at 10 µM. 290,000 compounds, 1.1% hits; in the data active = binding response below about 67% or above about 130%; inconclusive = no clear call, values can overlap the other calls; inactive = in between
MEKK3 PB1 HTS: modulators (inhibitors or enhancers) of MEK5 binding to human MEKK3 PB1 domain; Q99759; bead-based flow cytometry, Alexa488-MEK5 binding to MEKK3; actives lie on both sides; 0 = blocked by unlabeled MEK5, 100 = vehicle; binding response (% of control), % at 10 µM; 290,000 compounds, 1.4% hits;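 active = binding response more than 3 SD above or below the average of its plate-row segment, actives on both sides; inconclusive = wells at one plate position flagged as instrument error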;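 also: Alexa488 bead fluorescence after subtracting the streptavidin-only scavenger bead signal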
MEKK2wt confirm: raises or lowers MEK5 binding to wildtype human MEKK2, retest | shares compounds with MEKK3 PB1 HTS | bead flow cytometry, Alexa488-MEK5 binding to MEKK2 WT; actives lie on both sides | binding response (% of control), % at 10 µM | 5,900 compounds, 2.4% hits | AID 1892; in the data active = binding response below about 16% or above about 210%; inactive = in between
MEKK2mut-MEK5: signal of MEK5 binding to mutant human MEKK2, retest | shares compounds with MEKK3 PB1 HTS | bead flow cytometry, Alexa488-MEK5 binding to MEKK2 mutant | percent response, % at 10 µM | 5,900 compounds, 2% hits | AID 1893; in the data active = percent response mostly above about 71%, no sharp cut-off; inactive = mostly below about 38%;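 also: higher means compound restores mutant binding toward wildtype level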
MEKK3 confirm: MEKK3-MEK5 PB1 inhibition, single concentration confirmation; binding response (% of control), % at 10 µM; 5,900 compounds, 1.8% hits; shares compounds with MEKK3 PB1 HTS; bead flow cytometry, Alexa488-MEK5 binding to MEKK3; hits give low values;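 active = binding response below 72% of control, or above a set upper limit, though filed actives all read lower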;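 also: 100% = DMSO only wells and 0% = binding blocked by excess unlabeled MEK5; lower values mean stronger disruption of MEK5 binding to MEKK3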
The depositor's hits bear a star; ? = inconclusive; · = no result given; [ ] = remark or other dose.

SMILES	PREPL inh	MEKK2 mut-MEK5	Apaf1 inhib	UBC13 polyUb	MEKK2wt PB1 HTS	MEKK3 PB1 HTS	MEKK2wt confirm	MEKK2mut-MEK5	MEKK3 confirm
COc1ccc(Cl)cc1Nc1nc(NCCO)nc(N2CCCC2)n1	12	·	14	8	·	·	·	·	·
Cc1cc2c(cc1S(=O)(=O)CCC(=O)NC1CCCCC1C)OCC(=O)N2 (centres undefined)	-4	-1	6	-2	102	103	·	·	·
O=S(=O)(NC1CC2CCC1C2)c1ccc2c(c1)OCCO2 (centres undefined)	-2	-26	0	3	3.0*[inhibitor]	2.0*[inhibitor]	96	1	102
COc1ccc(SC[C@H](Cc2ccccc2)N2CCN(C)CCC2=O)cc1	9	4	13	9	143*	120	117	20	107
Cc1ccc(CNC(=O)CN(C2CCCCC2)S(C)(=O)=O)cc1	-5	5	-10	-1	55*[inhibitor]	67*[inhibitor]	102	-3	102
NNc1nc(-c2ccccc2)nc2sc3c(c12)CCCC3	9	1	15	-9	114	142*	103	15	106
CCC(C)c1ccccc1NC(=O)c1cc(C)no1 (centres undefined)	1	-7	-18	-12	96	98	·	·	·
Cc1noc(C)c1COC(=O)CCc1nc2ccccc2s1	2	8	0	6	127	130*	100	1	98
COc1ccc(N(CC(=O)N2CCN(Cc3ccccc3)CC2)S(C)(=O)=O)c(OC)c1	-1	1	1	-6	102	97	·	·	·
O=c1cc(CN2CCCCC2)nc(C2CC2)[nH]1	6	0	-9	2	102	99	·	·	·
Cc1ccc(NC(=O)CSc2nnc(COc3ccc(C#N)cc3)n2-c2ccccc2)cc1C	-11	-16	24	9	1.0*[inhibitor]	1.0*[inhibitor]	99	-4	95
CCC(CO)NCc1cc(OC)c(OCC(=O)NCCc2ccccc2)cc1Br (centres undefined)	-8	0	-1	-1	103	101	·	·	·
CC(=O)N1c2ccc(S(=O)(=O)NCCC(=O)Nc3ccc(OC(F)(F)F)cc3)cc2CC1C (centres undefined)	-6	2	4	-2	108	103	·	·	·
CCC[C@@H](CNC)NC[C@H](Cc1ccccc1)NCCCCc1ccccc1	18	8	-1	36	154*	104	146	27	106
CCCCN(CCCNC(=O)c1ccc2nc(N3CCOCC3)sc2c1)Cc1ccccc1	12	20	23	11	158*	105	167	37	109
Cc1ccc(C)n1-c1ccc(-c2ccn[nH]2)cc1	13	190*	9	-1	·	15*[inhibitor]	101	-2	102
O=C(Nc1ccccc1)/C(=C/c1cccnc1)NC(=O)c1ccco1	7	0	-13	10	106	129*	102	2	102
O=C(CCCN1C(=O)S/C(=C\C=C\c2ccccc2)C1=O)Nc1ccc(C(=O)O)cc1	-20	-4	9	-14	101	102	·	·	·
Cc1ccc(S(=O)(=O)N2CCOCC2)cc1C(=O)OCC(=O)NC1CCCC1	11	·	-10	7	·	·	·	·	·
COc1cc2c3nnc(-c4ccc(F)cc4)c-3cn(Cc3cccc(F)c3)c2cc1OC	-7	-3	0	20	53	39*[inhibitor]	88	-8	73
C#CCOCCOCCOCCNc1nc(N2CCN(C(=O)Cn3cc(CCCCN)nn3)CC2)nc(N2CCN(C(=O)Cn3cc(CCCCN)nn3)CC2)n1	7	8	11	26	105	99	·	·	·
COC(=O)c1c(NC(=O)COC(=O)CCc2ccc(S(=O)(=O)N3CCOCC3)cc2)sc2c1CCC2	11	0	22	1	104	136*	95	-8	101
C#CCOCCOCCOCCNc1nc(N2CCN(C(=O)[C@H]([C@@H](C)CC)n3cc(CCCCN)nn3)CC2)nc(N2CCN(C(=O)[C@H](CCCCN)n3cc(CCCC)nn3)CC2)n1	5	·	32	40	·	·	·	·	·
CCN(CC)S(=O)(=O)c1cc(C(=O)OCC(=O)Nc2cccc(C)c2C)ccc1F	12	0	11	-2	103	129*	94	1	100
CCCCSc1cc(=O)[nH]c(N)n1	20	-20	2	-2	81	70*[inhibitor]	101	-4	106
SMILES	PREPL inh	MEKK2 mut-MEK5	Apaf1 inhib	UBC13 polyUb	MEKK2wt PB1 HTS	MEKK3 PB1 HTS	MEKK2wt confirm	MEKK2mut-MEK5	MEKK3 confirm
O=C(COC(=O)c1oc2ccccc2c1CSc1ccc(Cl)cc1)NC1CCCC1	12	3	13	3	113	112	·	·	·
CC(=O)Nc1ccc(OCC(O)Cn2c3ccccc3c3ccccc32)cc1 (centres undefined)	16	2	5	6	120	176*	-6.0*[inhibitor]	-3	84
COc1ccc(S(=O)(=O)N2CCC(C(=O)NCCc3ccc4c(c3)OCO4)CC2)cc1	-3	-26	7	?	56	48*[inhibitor]	106	-1	102
COc1ccc(C(=O)c2c3ccc(OC)cc3[n+]([O-])n2Cc2ccc(C(N)=O)cc2)cc1	0	·	18	-15	·	·	·	·	·
NC(=O)c1ccc(-n2nnnc2Oc2ccccc2)cc1	3	-9	-18	0	83	81*[inhibitor]	103	4	105
O=C(COC(=O)CCN=C1NS(=O)(=O)c2ccccc21)NNC(=O)c1ccc(Cl)cc1	1	·	-13	-1	·	·	·	·	·
COCc1nnc(NC(=O)CCc2ccccc2)s1	-4	-18	1	-8	2.0*[inhibitor]	2.0*[inhibitor]	101	-4	100
O=C(CC1N=C2c3ccccc3N=C(SCc3ccc(F)cc3)N2C1=O)NCc1ccco1 (centres undefined)	12	-16	8	6	2.0*[inhibitor]	2.0*[inhibitor]	100	0	105
O=C(N[C@H](C(=O)O)c1ccccc1)C1CCC(Cn2cnc3ccccc3c2=O)CC1 (some centres undefined)	1	1	-19	15	100	101	·	·	·
CC(C)(O)C#Cc1ccc(C(=O)N2CCN(c3ccc(Cl)cc3)CC2)cc1	1	-15	-6	-5	55	49*[inhibitor]	103	-1	103
C#CCOCCOCCOCCNc1nc(N2CCN(C(=O)[C@H](Cc3cc4ccccc4[nH]3)n3cc([C@@H](N)C(C)CC)nn3)CC2)nc(N2CCN(C(=O)[C@H](CCCCN)n3cc([C@@H](N)CO)nn3)CC2)n1 (some centres undefined)	43	57*	10	110*	202*	107	204	52	108
CN(C)CCCN(C(=O)c1ccc(Br)s1)c1nc2cc3c(cc2s1)OCCO3	6	·	26	32	·	·	·	·	·
